Laboratory results taken from ChEMBL document CHEMBL1155897, “Structure-antitussive activity relationships of naltrindole derivatives. Identification of novel and potent antitussive agents” (J Med Chem, 2008).
pKi: −log10 of the molar value. Activity calls are given as the source filed them. The rule behind the calls is not given here.

Tests used:
Mu-type opioid receptor [1] = target: T1, Mu-type opioid receptor (Cavia porcellus, UniProt P97266); assay: Displacement of [3H]DAMGO from mu opioid receptor in Hartley guinea pig brain membrane; format: cell membranes
T1 sequence (P97266 whole entry): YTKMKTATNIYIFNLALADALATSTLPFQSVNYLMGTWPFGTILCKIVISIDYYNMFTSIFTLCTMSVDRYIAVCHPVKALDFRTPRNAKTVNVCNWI
Summary of the method: (§1)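 Brains from 4-week male Hartley guinea pigs were split into forebrain (µ, δ) and cerebellum (κ). Membranes were homogenised in 50 mM Tris-HCl pH 7.4 and held 1 h at 4 °C to remove endogenous ligands.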

[2] = target: T2, Kappa-type opioid receptor (Cavia porcellus, UniProt P41144); assay: Displacement of […] from kappa opioid receptor in Hartley guinea pig brain membrane; format: cell membranes
T2 sequence (P41144 whole entry): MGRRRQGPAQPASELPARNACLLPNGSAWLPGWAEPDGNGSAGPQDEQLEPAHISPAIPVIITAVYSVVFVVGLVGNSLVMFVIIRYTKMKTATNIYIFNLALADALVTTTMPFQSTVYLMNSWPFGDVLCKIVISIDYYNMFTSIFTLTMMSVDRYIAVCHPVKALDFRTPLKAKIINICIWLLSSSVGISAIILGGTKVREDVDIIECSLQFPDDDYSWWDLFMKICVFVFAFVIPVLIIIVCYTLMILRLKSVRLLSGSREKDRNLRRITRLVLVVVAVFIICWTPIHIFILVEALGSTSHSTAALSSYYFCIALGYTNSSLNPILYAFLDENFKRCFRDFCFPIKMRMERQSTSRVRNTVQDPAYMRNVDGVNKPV

[3] = Displacement of [3H]NTI from delta opioid receptor in Hartley guinea pig brain membrane; format: cell membranes, Cavia porcellus; summary of the method: as §1
[4] = target: Mu-type opioid receptor (Homo sapiens) (UniProt P35372); assay: Agonist activity at human mu opioid receptor expressed in CHO cells assessed as stimulation of [35S]GTPgammaS binding at 1 uM relative to DAMGO; format: functional, cell-based
Sequence of Mu-type opioid receptor (Homo sapiens) (P35372 whole entry): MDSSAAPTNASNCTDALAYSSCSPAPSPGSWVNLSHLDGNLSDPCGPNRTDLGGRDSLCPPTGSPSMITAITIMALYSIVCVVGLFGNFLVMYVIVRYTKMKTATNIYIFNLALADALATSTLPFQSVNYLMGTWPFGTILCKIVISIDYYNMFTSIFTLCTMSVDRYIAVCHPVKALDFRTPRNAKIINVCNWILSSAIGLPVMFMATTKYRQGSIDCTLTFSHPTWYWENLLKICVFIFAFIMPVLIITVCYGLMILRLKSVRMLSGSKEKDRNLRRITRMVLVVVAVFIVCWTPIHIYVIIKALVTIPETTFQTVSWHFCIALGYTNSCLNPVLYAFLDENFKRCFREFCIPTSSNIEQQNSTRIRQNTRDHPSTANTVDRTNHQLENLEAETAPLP
Summary of the method: (§2)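 Compound was preincubated 20 min at 30 °C, then 60 min with SPA beads. 0.3 nM [35S]GTPγS was added for 30 min.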

[5] = target: Kappa-type opioid receptor (Homo sapiens) (UniProt P41145); assay: Agonist activity at human kappa opioid receptor expressed in HEK293 cells assessed as stimulation of [35S]GTPgammaS binding at 1 uM relative to U69,593; format: functional, cell-based; summary of the method: as §2
Sequence of Kappa-type opioid receptor (Homo sapiens) (P41145 whole entry): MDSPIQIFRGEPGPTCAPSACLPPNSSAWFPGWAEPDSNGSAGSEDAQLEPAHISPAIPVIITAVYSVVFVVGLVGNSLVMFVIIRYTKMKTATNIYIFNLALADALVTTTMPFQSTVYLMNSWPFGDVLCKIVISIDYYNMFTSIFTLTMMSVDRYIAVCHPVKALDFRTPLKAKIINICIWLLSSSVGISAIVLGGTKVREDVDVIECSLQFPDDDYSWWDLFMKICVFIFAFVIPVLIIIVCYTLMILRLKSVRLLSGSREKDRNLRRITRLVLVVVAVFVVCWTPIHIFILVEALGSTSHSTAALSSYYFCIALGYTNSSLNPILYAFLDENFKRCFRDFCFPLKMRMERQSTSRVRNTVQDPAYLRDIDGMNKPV

Rattus norvegicus [6] = assay: Antitussive activity in ip dosed Sprague-Dawley rat assessed as reduction in number of capsaicin-induced coughs; format: functional
Cavia porcellus [7] = species: Cavia porcellus; assay: Selectivity for delta opioid receptor over mu opioid receptor in Hartley guinea pig brain membrane; format: cell membranes
Cavia porcellus [8] = species: Cavia porcellus; assay: Selectivity for delta opioid receptor over kappa opioid receptor in Hartley guinea pig brain membrane; format: cell membranes
[9] = target: Delta-type opioid receptor (Homo sapiens) (UniProt P41143); assay: Agonist activity at human delta opioid receptor expressed in CHO cells assessed as stimulation of [35S]GTPgammaS binding at 1 uM relative to DPDPE; format: functional, cell-based; summary of the method: as §2
Sequence of Delta-type opioid receptor (Homo sapiens) (P41143 whole entry): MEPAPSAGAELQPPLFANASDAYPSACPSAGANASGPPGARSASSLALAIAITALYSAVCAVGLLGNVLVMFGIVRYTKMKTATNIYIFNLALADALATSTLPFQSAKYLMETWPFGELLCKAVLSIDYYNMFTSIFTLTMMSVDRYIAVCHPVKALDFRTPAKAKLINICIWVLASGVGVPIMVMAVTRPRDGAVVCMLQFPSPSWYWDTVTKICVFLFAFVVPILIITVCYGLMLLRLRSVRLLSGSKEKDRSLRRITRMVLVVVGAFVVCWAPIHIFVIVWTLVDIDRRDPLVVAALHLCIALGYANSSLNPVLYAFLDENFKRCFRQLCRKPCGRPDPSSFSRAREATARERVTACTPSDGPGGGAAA

Mu-type opioid receptor [10] = target: T1, Mu-type opioid receptor; assay: Binding affinity to guinea pig mu opioid receptor; summary of the method: as §1
Rattus norvegicus [11] = assay: Antitussive activity in po dosed Sprague-Dawley rat assessed as reduction in number of capsaicin-induced coughs; format: functional
[12] = Binding affinity to guinea pig delta opioid receptor; parameters: species or system Cavia porcellus; summary of the method: as §1
[13] = target: T2, Kappa-type opioid receptor; assay: Binding affinity to guinea pig kappa opioid receptor; summary of the method: as §1
Rattus norvegicus [14] = assay: Effect on Sprague-Dawley rat capsaicin-induced cough nodel assessed as increase in number of coughs at 10 mg/kg, sc; format: functional, organism-based; parameters: dose 10 mg/kg
[15] = target: T3, Delta-type opioid receptor (Mus musculus, UniProt P32300); assay: Antagonist activity at delta opioid receptor in electrically-induced ddY mouse vas deferens assessed as effect on DPDPE-induced inhibition of electrically-stimulated contraction at 100 uM; format: functional, tissue-based; conditions: read-out: pA2 (converted)
T3 sequence (P32300 whole entry): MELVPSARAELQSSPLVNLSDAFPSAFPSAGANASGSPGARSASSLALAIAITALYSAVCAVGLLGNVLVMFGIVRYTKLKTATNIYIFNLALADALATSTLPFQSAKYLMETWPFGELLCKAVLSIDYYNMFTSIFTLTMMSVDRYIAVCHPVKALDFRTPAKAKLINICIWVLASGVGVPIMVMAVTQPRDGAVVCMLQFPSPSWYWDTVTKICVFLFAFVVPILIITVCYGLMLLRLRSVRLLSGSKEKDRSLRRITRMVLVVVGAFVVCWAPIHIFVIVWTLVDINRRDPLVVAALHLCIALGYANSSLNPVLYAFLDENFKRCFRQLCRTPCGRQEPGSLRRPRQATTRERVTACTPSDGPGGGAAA
Summary of the method: (§3)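 Vas deferens from male ddy mice was mounted in a Magnus tube at 37 °C in Krebs-Henseleit gassed with 95% O2/5% CO2 and electrically stimulated. Antagonist was added 20 min before cumulative agonist: DPDPE (δ), U-50,488H (κ) or morphine (µ). Dose ratio is the agonist IC50 with versus without antagonist, as mean of N=4. pA2 = −log([B]/(dose ratio − 1)).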

[16] = target: T4, Kappa-type opioid receptor (Mus musculus, UniProt P33534); assay: Antagonist activity at kappa opioid receptor in electrically-induced ddY mouse vas deferens assessed as effect on U50,488H-induced inhibition of electrically-stimulated contraction at 100 uM; format: functional, tissue-based; conditions: read-out: pA2 (converted); summary of the method: as §3
T4 sequence (P33534 whole entry): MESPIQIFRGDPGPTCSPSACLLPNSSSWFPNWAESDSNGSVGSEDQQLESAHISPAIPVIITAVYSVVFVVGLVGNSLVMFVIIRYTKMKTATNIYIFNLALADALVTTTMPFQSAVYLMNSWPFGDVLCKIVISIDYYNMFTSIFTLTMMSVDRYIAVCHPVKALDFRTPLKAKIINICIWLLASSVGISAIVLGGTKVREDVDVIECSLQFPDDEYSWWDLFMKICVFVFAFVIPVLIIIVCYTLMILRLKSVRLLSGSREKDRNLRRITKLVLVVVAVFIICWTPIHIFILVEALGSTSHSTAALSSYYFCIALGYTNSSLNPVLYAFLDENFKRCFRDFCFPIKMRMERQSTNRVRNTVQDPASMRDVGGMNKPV

[17] = target: T4, Kappa-type opioid receptor; assay: Antagonist activity at kappa opioid receptor in electrically-induced ddY mouse vas deferens assessed as effect on U50,488H-induced inhibition of electrically-stimulated contraction at 10 uM; format: functional, tissue-based; conditions: read-out: pA2 (converted); summary of the method: as §3
Mu-type opioid receptor [18] = target: T5, Mu-type opioid receptor (Mus musculus, UniProt P42866); assay: Antagonist activity at mu opioid receptor in electrically-induced ddY mouse vas deferens assessed as effect on […]-induced inhibition of electrically-stimulated contraction at 10 uM; format: functional, tissue-based; conditions: read-out: pA2 (converted)
T5 sequence (P42866 whole entry): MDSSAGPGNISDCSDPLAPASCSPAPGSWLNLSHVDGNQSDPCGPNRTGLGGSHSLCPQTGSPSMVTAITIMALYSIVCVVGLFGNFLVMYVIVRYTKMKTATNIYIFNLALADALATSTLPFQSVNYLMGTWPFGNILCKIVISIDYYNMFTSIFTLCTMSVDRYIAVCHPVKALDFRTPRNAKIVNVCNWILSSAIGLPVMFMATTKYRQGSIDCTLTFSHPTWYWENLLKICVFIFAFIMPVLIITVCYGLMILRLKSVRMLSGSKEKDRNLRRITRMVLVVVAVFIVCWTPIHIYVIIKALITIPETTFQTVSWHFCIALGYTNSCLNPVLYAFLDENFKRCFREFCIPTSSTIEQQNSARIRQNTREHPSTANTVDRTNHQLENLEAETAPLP

Mu-type opioid receptor [19] = target: T5, Mu-type opioid receptor; assay: Antagonist activity at mu opioid receptor in electrically-induced ddY mouse vas deferens assessed as effect on morphine-induced inhibition of electrically-stimulated contraction at 30 uM; format: functional, tissue-based; conditions: read-out: pA2 (converted); summary of the method: as §3
[20] = target: T4, Kappa-type opioid receptor; assay: Antagonist activity at kappa opioid receptor in electrically-induced ddY mouse vas deferens assessed as effect on U50,488H-induced inhibition of electrically-stimulated contraction at 30 uM; format: functional, tissue-based; conditions: read-out: pA2 (converted); summary of the method: as §3
[21] = target: T3, Delta-type opioid receptor; assay: Antagonist activity at delta opioid receptor in electrically-induced ddY mouse vas deferens assessed as effect on DPDPE-induced inhibition of electrically-stimulated contraction at 30 uM; format: functional, tissue-based; conditions: read-out: pA2 (converted); summary of the method: as §3
[22] = target: T3, Delta-type opioid receptor; assay: Antagonist activity at delta opioid receptor in electrically-induced ddY mouse vas deferens assessed as effect on DPDPE-induced inhibition of electrically-stimulated contraction at 10 uM; format: functional, tissue-based; conditions: read-out: pA2 (converted); summary of the method: as §3

SMILES	pKi (Mu-type opioid receptor [1])	pKi [2]	pKi [3]	Activity [4] [%]	Activity [5] [%]	ED50 (Rattus norvegicus [6]) [mg/kg]	Selectivity ratio (Cavia porcellus [7])	Selectivity ratio (Cavia porcellus [8])	Activity [9] [%]	other results
CCn1c2c(c3cccc(C)c31)C[C@@]1(O)[C@H]3Cc4ccc(OC)c5c4[C@@]1(CCN3CC1CC1)[C@H]2O5	< 5.44	5.33	6.66	1	21	0.00179	> 17	21	47	–
CCCn1c2c(c3ccccc31)C[C@@]1(O)[C@H]3Cc4ccc(OC)c5c4[C@@]1(CCN3CC1CC1)[C@H]2O5	–	–	–	–	–	0.0148	–	–	–	–
Oc1ccc2c3c1O[C@H]1c4[nH]c5ccccc5c4C[C@@]4(O)[C@@H](C2)N(CC2CC2)CC[C@]314 [NALTRINDOLE]	7.90	8.13	9.87	5	12	–	94	55	-3	pKi (Mu-type opioid receptor [10]): 7.57; ED50 (Rattus norvegicus [11]): 1.83 mg/kg; pKi [12]: 9.66
COc1ccc2c3c1O[C@H]1c4[nH]c5ccccc5c4C[C@@]4(O)[C@@H](C2)N(CC2CC2)CC[C@]314	–	–	–	–	–	–	–	–	–	pKi [13]: 5.41; pKi (Mu-type opioid receptor [10]): 5.60; pKi [12]: 8.18
COc1ccc2c3c1O[C@H]1c4c(c5cccc(C)c5n4C)C[C@@]4(O)[C@@H](C2)N(CC2CC2)CC[C@]314	–	–	–	–	–	0.00635	–	–	–	–
CN1CC[C@]2(c3cccc(O)c3)Cc3nc4ccccc4cc3C[C@H]2C1 (relative stereo)	–	–	–	–	–	–	–	–	–	Activity (Rattus norvegicus [14]): Active
Cn1c2c(c3ccccc31)C[C@@]1(O)[C@H]3Cc4ccc(O)c5c4[C@@]1(CCN3CC1CC1)[C@H]2O5	–	–	–	–	–	0.204	–	–	–	–
Oc1ccc2c3c1O[C@H]1c4[nH]c5c6c(ccc5c4C[C@@]4(O)[C@@H](C2)N(CC2CC2)CC[C@]314)CCCC6	6.70	7.28	8.20	-1	33	–	32	8.2	19	Kb [15]: 23.4 nM; Kb [16]: 1660 nM
Oc1ccc2c3c1O[C@H]1c4c(c5cccc6c5n4CCCC6)C[C@@]4(O)[C@@H](C2)N(CC2CC2)CC[C@]314	6.95	7.40	8.65	-1	32	0.0123	50	18	20	Kb [17]: 51.3 nM; Kb (Mu-type opioid receptor [18]): 18.2 nM
Oc1ccc2c3c1O[C@H]1c4c(c5cccc6c5n4CCC6)C[C@@]4(O)[C@@H](C2)N(CC2CC2)CC[C@]314	7.22	7.82	9.17	1	26	–	90	22	-2	Kb (Mu-type opioid receptor [19]): 12.6 nM; Kb [20]: 27.5 nM; Kb [21]: 0.794 nM
Oc1ccc2c3c1O[C@H]1c4c(c5cccc6c5n4CC6)C[C@@]4(O)[C@@H](C2)N(CC2CC2)CC[C@]314	7.63	8.10	9.53	0	3	–	79	27	26	Kb (Mu-type opioid receptor [19]): 15.8 nM; Kb [20]: 7.94 nM
COc1ccc2c3c1O[C@H]1c4c(c5cccc6c5n4CCC6)C[C@@]4(O)[C@@H](C2)N(CC2CC2)CC[C@]314.CS(=O)(=O)O	< 5.44	5.48	7.10	-1	8	–	> 46	42	47	Kb [16]: 67.6 nM; ED50 (Rattus norvegicus [11]): 0.0064 mg/kg
COc1ccc2c3c1O[C@H]1c4c(c5cccc6c5n4CCCC6)C[C@@]4(O)[C@@H](C2)N(CC2CC2)CC[C@]314	< 5.44	5.48	6.56	-1	11	–	> 13	12	45	Kb [17]: 17 nM; Kb [22]: 295 nM
